According to ChEMBL document CHEMBL1142626, “Insecticidal and mutagenic evaluation of two annonaceous acetogenins” (J Nat Prod, 2000):

Legend:
[1] = system: Myzus persicae; experiment: Antifeedant effect against Myzus persicae assessed as inhibition index at 100 ug/cm2 relative to control; type: functional; parameters: scale not given: the % may be the effect or the level left
How it was run: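 Choice settling test on apterous adult M. persicae: 20 boxes of 10 aphids per treatment. Settling inhibition %SI = [1 − (%aphids on treated/%aphids on control surface)] × 100.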

[2] = system: Salmonella typhimurium; experiment: Mutagenic activity in Salmonella Typhimurium TA100 assessed as number of revertants at 100 ug/plate in presence of Wistar rat S9 liver homogenate; type: toxicity, organism-based, Liver S9 fraction; conditions: salmonella enterica subsp. enterica serovar typhimurium
How it was run: (§1)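 Salmonella/microsome plate test, with or without S9 from livers of male Wistar rats (~200 g). Strain markers and spontaneous revertant counts were routinely verified. Revertants are reported as mean ± standard error of triplicate plates. Strain-specific positive controls were used, with 2-aminoanthracene for all strains when S9 was present.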

[3] = system: Leptinotarsa decemlineata; experiment: Antifeedant effect against Leptinotarsa decemlineata assessed as feeding reduction at 10 ug/cm2; type: functional, organism-based
How it was run: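 Choice test on leaf disks using adult L. decemlineata or newly emerged fifth-instar S. littoralis larvae. Five to 10 plates per treatment, three insects each. Uneaten leaf-disk area was measured by scanner. %FR = [1 − (treatment/control consumption)] × 100 per arena. Where FR exceeded 50%, EC50 was taken from linear regression of %FR on log dose.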

[4] = system: Spodoptera littoralis; experiment: Antifeedant effect against Spodoptera littoralis L6 larvae assessed as relative consumption rate at 10 ug, po after 72 hrs; type: functional
How it was run: (§2)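 Preweighed, newly emerged S. littoralis L6 larvae (20 per experiment) were orally cannulated with 10 µg in 2 µL DMSO; controls got solvent alone. Relative consumption and growth rates were calculated at 72 h on a dry-weight basis. Log-transformed weights were analysed by ANOVA with LSD tests.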

[5] = system: Spodoptera littoralis; experiment: Antifeedant effect against Spodoptera littoralis L6 larvae assessed as relative growth rate at 10 ug, po after 72 hrs; type: functional; how it was run: as §2
[6] = system: Leptinotarsa decemlineata; experiment: Insecticidal activity against Leptinotarsa decemlineata assessed as mortality at 5 ug by hemolymph injection after 72 hrs; type: functional
How it was run: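 Adult L. decemlineata (20 beetles) were injected with 5 µg in DMSO through the metepimeron suture of the thorax. Beetles were kept on potato leaves. Symptoms and mortality were recorded up to 3 days, analysed by contingency tables and Abbott-corrected.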

[7] = system: Myzus persicae; experiment: Insecticidal activity against Myzus persicae assessed as increase in mortality at 100 ug/cm2 observed daily for 4 days; type: functional, organism-based
How it was run: (§3)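 No-choice test: 20 boxes, each with five same-age apterous adult M. persicae (100 insects). Nymphs produced in the first 48 h were separated from adults and kept in similarly treated boxes. Both were observed daily for 4 days for mortality. Analysed by contingency tables and LSD test.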

[8] = system: Myzus persicae; experiment: Insecticidal activity against Myzus persicae assessed as increase in mortality at 50 ug/cm2 observed daily for 4 days; type: functional, organism-based; how it was run: as §3
[9] = system: Salmonella typhimurium; experiment: Mutagenic activity in Salmonella Typhimurium TA98 assessed as number of revertants at 0.1 ug/plate in absence of Wistar rat S9 liver homogenate; type: toxicity, organism-based; conditions: salmonella enterica subsp. enterica serovar typhimurium; how it was run: as §1
[10] = system: Salmonella typhimurium; experiment: Mutagenic activity in Salmonella Typhimurium TA98 assessed as number of revertants at 1 ug/plate in absence of Wistar rat S9 liver homogenate; type: toxicity, organism-based; conditions: salmonella enterica subsp. enterica serovar typhimurium; how it was run: as §1
[11] = system: Salmonella typhimurium; experiment: Mutagenic activity in Salmonella Typhimurium TA98 assessed as number of revertants at 10 ug/plate in absence of Wistar rat S9 liver homogenate; type: toxicity, organism-based; conditions: salmonella enterica subsp. enterica serovar typhimurium; how it was run: as §1
[12] = system: Salmonella typhimurium; experiment: Mutagenic activity in Salmonella Typhimurium TA98 assessed as number of revertants at 20 ug/plate in absence of Wistar rat S9 liver homogenate; type: toxicity, organism-based; conditions: salmonella enterica subsp. enterica serovar typhimurium
How it was run: (§4)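 Salmonella/microsome plate test (Ames) in strain TA98, with genetic markers and spontaneous revertant counts verified routinely. Run with and without S9 mix, the S9 being liver postmitochondrial supernatant from male Wistar rats of about 200 g. Doses ran from 0.01 to 100 µg/plate. Revertants are the mean of triplicate plates with standard error. Positive controls were 0.5 µg 4-nitroquinoline-N-oxide without S9 and 15 µg 2-aminoanthracene with S9.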

[13] = system: Salmonella typhimurium; experiment: Mutagenic activity in Salmonella Typhimurium TA98 assessed as number of revertants at 50 ug/plate in absence of Wistar rat S9 liver homogenate; type: toxicity, organism-based; conditions: salmonella enterica subsp. enterica serovar typhimurium; how it was run: as §4
[14] = system: Salmonella typhimurium; experiment: Mutagenic activity in Salmonella Typhimurium TA98 assessed as number of revertants at 100 ug/plate in absence of Wistar rat S9 liver homogenate; type: toxicity, organism-based; conditions: salmonella enterica subsp. enterica serovar typhimurium; how it was run: as §4
[15] = system: Salmonella typhimurium; experiment: Mutagenic activity in Salmonella Typhimurium TA98 assessed as number of revertants at 0.01 ug/plate in presence of Wistar rat S9 liver homogenate; type: toxicity, organism-based, Liver S9 fraction; conditions: salmonella enterica subsp. enterica serovar typhimurium; how it was run: as §1
[16] = system: Salmonella typhimurium; experiment: Mutagenic activity in Salmonella Typhimurium TA98 assessed as number of revertants at 0.1 ug/plate in presence of Wistar rat S9 liver homogenate; type: toxicity, organism-based, Liver S9 fraction; conditions: salmonella enterica subsp. enterica serovar typhimurium; how it was run: as §1
[17] = system: Salmonella typhimurium; experiment: Mutagenic activity in Salmonella Typhimurium TA98 assessed as number of revertants at 1 ug/plate in presence of Wistar rat S9 liver homogenate; type: toxicity, organism-based, Liver S9 fraction; conditions: salmonella enterica subsp. enterica serovar typhimurium; how it was run: as §1
[18] = system: Salmonella typhimurium; experiment: Mutagenic activity in Salmonella Typhimurium TA98 assessed as number of revertants at 10 ug/plate in presence of Wistar rat S9 liver homogenate; type: toxicity, organism-based, Liver S9 fraction; conditions: salmonella enterica subsp. enterica serovar typhimurium; how it was run: as §1
[19] = system: Salmonella typhimurium; experiment: Mutagenic activity in Salmonella Typhimurium TA98 assessed as number of revertants at 20 ug/plate in presence of Wistar rat S9 liver homogenate; type: toxicity, organism-based, Liver S9 fraction; conditions: salmonella enterica subsp. enterica serovar typhimurium; how it was run: as §4
[20] = system: Salmonella typhimurium; experiment: Mutagenic activity in Salmonella Typhimurium TA98 assessed as number of revertants at 50 ug/plate in presence of Wistar rat S9 liver homogenate; type: toxicity, organism-based, Liver S9 fraction; conditions: salmonella enterica subsp. enterica serovar typhimurium; how it was run: as §4
[21] = system: Salmonella typhimurium; experiment: Mutagenic activity in Salmonella Typhimurium TA98 assessed as number of revertants at 100 ug/plate in presence of Wistar rat S9 liver homogenate; type: toxicity, organism-based, Liver S9 fraction; conditions: salmonella enterica subsp. enterica serovar typhimurium; how it was run: as §4
[22] = system: Salmonella typhimurium; experiment: Mutagenic activity in Salmonella Typhimurium TA100 assessed as number of revertants at 0.01 ug/plate in absence of Wistar rat S9 liver homogenate; type: toxicity, organism-based; conditions: salmonella enterica subsp. enterica serovar typhimurium; how it was run: as §1
[23] = system: Salmonella typhimurium; experiment: Mutagenic activity in Salmonella Typhimurium TA100 assessed as number of revertants at 0.1 ug/plate in absence of Wistar rat S9 liver homogenate; type: toxicity, organism-based; conditions: salmonella enterica subsp. enterica serovar typhimurium; how it was run: as §1
[24] = system: Salmonella typhimurium; experiment: Mutagenic activity in Salmonella Typhimurium TA100 assessed as number of revertants at 1 ug/plate in absence of Wistar rat S9 liver homogenate; type: toxicity, organism-based; conditions: salmonella enterica subsp. enterica serovar typhimurium; how it was run: as §1

For `CCCCCC[C@H](O)CCC[C@H](O)[C@H]1CC[C@H]([C@H]2CC[C@H]([C@H](O)CCCCCCCCCCCCC3=C[C@H](C)OC3=O)O2)O1` [SQUAMOCIN], which Activity [1] is on record?
Its Activity is under 40%.

What about the Activity [2] of the same compound?
The Activity was 102.

What about the Activity [3] of the same compound?
Its Activity is “Toxic”.

What about the Activity [4] of the same compound?
Its Activity is 20.35 mg.

What about the Activity [5] of the same compound?
The Activity was 3.36 mg.

And the Activity [6]?
Its Activity is 92.18%.

And the Activity [7]?
The Activity was “Non-toxic”.

What about the Activity [8] of the same compound?
The Activity was “Non-toxic”.

And the Activity [9]?
Its Activity is 25.

And the Activity [10]?
The Activity was 26.

What about the Activity [11] of the same compound?
The Activity was 18.

What about the Activity [12] of the same compound?
The Activity was 13.

And the Activity [13]?
Its Activity is 10.

And the Activity [14]?
The Activity was 6.

What about the Activity [15] of the same compound?
The Activity was 36.

What about the Activity [16] of the same compound?
Its Activity is 39.

What about the Activity [17] of the same compound?
Its Activity is 39.

What about the Activity [18] of the same compound?
Its Activity is 41.

And the Activity [19]?
Its Activity is 43.

And the Activity [20]?
The Activity was 36.

What about the Activity [21] of the same compound?
Its Activity is 31.

And the Activity [22]?
The Activity was 154.

What about the Activity [23] of the same compound?
The Activity was 140.

And the Activity [24]?
The Activity was 114.
